From ChEMBL document CHEMBL1124794, “Synthesis, chemistry, and antineoplastic activity of alpha-halopyridinium salts: potential pyridone prodrugs of acylated vinylogous carbinolamine tumor inhibitors” (J Med Chem, 1990) come the findings set out here.

Series [1] can be described thus: Half life at the ionic strength 1.0 M NaCl. Type of series: ADME. In outline: (§1)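 Pyridinium salt in 0.02 M phosphate buffer, pH 7.4, 25 °C, with NaCl varied 0.10–1.0 M. Loss of the pyridinium chromophore's UV absorbance maximum (conversion to pyridone) followed over time. Pseudo-first-order kobs and half-life derived from that decay.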
For series [2], the system named is P388. The series can be described thus: In vivo activity against P388 Lymphocytic Leukemia in CD2F1 mice at the dose of 50 mg/kg, activity expressed as TDS; 6/6. Type of series: functional, Mus musculus. In outline:
(§2)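 CD2F1 mice were inoculated with ascitic fluid holding ca. 10^6 P388 cells. Drug was given daily from 24 h after inoculation, from solutions or suspensions made fresh each day, some as a saline suspension. TDS is survivors/initial animals on day 5. BWD is body weight on day 5 minus day 1. %T/C compares median survival of treated and control mice.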

Series [3] has as its system P388. Nature of the series: In vivo activity against P388 Lymphocytic Leukemia in CD2F1 mice at the dose of 100 mg/kg, activity expressed as body weight difference. Type of series: functional, Mus musculus. In outline:
as §2

Series [4] deals with P388. Nature of the series: In vivo activity against P388 Lymphocytic Leukemia in CD2F1 mice at the dose of 100 mg/kg, activity expressed as TDS; 1/6. Type of series: functional, Mus musculus. In outline: as §2
Series [5] in a line: Effect of Ionic strength (0.25 M NaCl)on the hydrolysis of pyridinium Moity in 0.02 M buffer concentration, pH 7.4,25 degree C. Format: ADME. The method, boiled down:
as §1

Series [6] in a line: Half life at the buffer concentration of 0.05 M. Format: ADME.
Series [7] is described as follows: Half life at the pH 8.0. Type of series: ADME. Conditions: buffer.
The subject of series [8] is P388. Nature of the series: In vivo activity against P388 Lymphocytic Leukemia in CD2F1 mice at the dose of 12.5 mg/kg, activity expressed as KE. Type of series: functional, Mus musculus.
In series [9] the test system is P388. Nature of the series: In vivo activity against P388 Lymphocytic Leukemia in CD2F1 mice at the dose of 12.5 mg/kg, activity expressed as TDS; 6/6. Type of series: functional, Mus musculus. The method, boiled down: as §2
Series [10] deals with P388. The series can be described thus: In vivo activity against P388 Lymphocytic Leukemia in CD2F1 mice at the dose of 50 mg/kg, activity expressed as % T/C. Type of series: functional, Mus musculus. In outline: as §2
The nature of series [11]: Half life at the pH 7.4. Format: ADME. Conditions: buffer.
The subject of series [12] is P388. Nature of the series: In vivo activity against P388 Lymphocytic Leukemia in CD2F1 mice at the dose of 12.5 mg/kg, activity expressed as % T/C. Type of series: functional, Mus musculus. In outline: as §2
Series [13] relates to P388. The series can be described thus: In vivo activity against P388 Lymphocytic Leukemia in CD2F1 mice at the dose of 25 mg/kg, activity expressed as TDS; 6/6. Format: functional, Mus musculus. The method, boiled down:
as §2

Series [14] in a line: Half life at the concentration of 0.05 M.
Series [15] can be described thus: Half life at the pH 6.0. Type of series: ADME. Conditions: buffer. The method, boiled down:
(§3)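 Bis-carbamate in acetonitrile–water (1:1; buffer added to a 0.5 mg/mL acetonitrile solution), 0.05 M buffer, ionic strength 0.136 (KCl), 25 ± 0.1 °C. Buffers: phosphate pH 2.0; citrate pH 3.0–3.5; succinate pH 4.0; acetate pH 5.0; phosphate pH 6.0–8.0; borate pH 9.0; carbonate pH 10.0. HPLC bis-carbamate peak-area loss, ln(area0/areat) vs time slope = kobs. Duplicates averaged.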

In series [16] the test system is P388. The series can be described thus: In vivo activity against P388 Lymphocytic Leukemia in CD2F1 mice at the dose of 50 mg/kg, activity expressed as KE. Format: functional, Mus musculus.
Series [17] has as its system P388. Nature of the series: In vivo activity against P388 Lymphocytic Leukemia in CD2F1 mice at the dose of 25 mg/kg, activity expressed as % T/C. Type of series: functional, Mus musculus. The method, boiled down: as §2
The nature of series [18]: Half life at the concentration of 0.05 M. Format: ADME.
Series [19] concerns L1210. The series can be described thus: In vivo activity against murine L1210 tumor system at the dose of 166.7 mg/kg, activity expressed as body weight difference; T-C. Format: functional, Mus musculus. The method, boiled down:
(§4)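 L1210 lymphocytic leukemia: ascitic fluid with ca. 10^6 cells injected ip into CD2F1 mice. Dosing started 24 h after inoculation and was repeated daily for five doses in total, from solutions or suspensions made fresh each day. Toxicity day survivors were scored on day 5. Body weight difference is day 5 minus day 1. %T/C is based on median survival time versus controls.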

The nature of series [20]: In vivo activity against murine M5076 tumor system at the dose of 36 mg/kg, activity expressed as %T/C. Type of series: functional, Mus musculus. The method, boiled down:
(§5)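 M5076: ascitic fluid with ca. 10^6 cells inoculated ip into CD2F1 mice. Dosing started 24 h after inoculation and was then given every 4 days for four doses in total, from solutions or suspensions made fresh each day. Toxicity day survivors were scored on day 5. Body weight difference is day 14 minus day 1. %T/C is based on median survival time versus controls.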

Series [21] in a line: In vivo activity against murine M5076 tumor system at the dose of 100 mg/kg, activity expressed as %T/C. Type of series: functional, Mus musculus. The method, boiled down:
as §5

In series [22] the test system is L1210. The series can be described thus: In vivo activity against murine L1210 tumor system at the dose of 60 mg/kg, activity expressed as KE. Type of series: functional, Mus musculus. In outline:
as §4

Series [23] is described as follows: In vivo activity against murine M5076 tumor system at the dose of 60 mg/kg, activity expressed as body weight difference; T-C. Type of series: functional, Mus musculus.
Series [24] in a line: In vivo activity against murine M5076 tumor system at the dose of 21.6 mg/kg, activity expressed as KE. Format: functional, Mus musculus. The method, boiled down:
as §5

Series [25] has as its system P388. The series can be described thus: In vivo activity against P388 Lymphocytic Leukemia in CD2F1 mice at the dose of 100 mg/kg, activity expressed as body weight difference; T-C. Type of series: functional, Mus musculus. In outline: as §2
The nature of series [26]: Effect of pH on carbamate hydrolysis in 0.05 M buffer concentration at the pH 3.5, 25 degree C. Format: ADME. In outline:
as §3

The subject of series [27] is P388. The series can be described thus: In vivo activity against P388 Lymphocytic Leukemia in CD2F1 mice at the dose of 12.5 mg/kg, activity expressed as body weight difference; T-C. Type of series: functional, Mus musculus. In outline: as §2
Series [28] can be described thus: Effect of pH on carbamate hydrolysis in 0.05 M buffer concentration at the pH 10.0, 25 degree C. Type of series: ADME. In outline: as §3
The nature of series [29]: Effect of Ionic strength on carbamate hydrolysis in acetonitrile-water at 0.05 M buffer concentration, pH 7.4,25 degree C. Type of series: ADME. In outline: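 Bis-carbamate in acetonitrile–0.05 M phosphate buffer (1:1), pH 7.4, 25 °C, at varied ionic strength. Loss of bis-carbamate HPLC peak area tracked over time. Pseudo-first-order kobs taken from the ln(area0/areat) vs time slope.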

The nature of series [30]: Effect of phosphate buffer on carbamate hydrolysis in acetonitrile-water at the concentration of 0.01 M on pH 7.4, 25 degree C. Format: ADME. The method, boiled down: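 Bis-carbamate in acetonitrile–water (1:1), 25 ± 0.1 °C. Citrate buffer at pH 3.0 or phosphate buffer at pH 7.4, at 0.01, 0.025 or 0.05 M, ionic strength 0.136 (KCl). Kinetics followed by HPLC as the decrease in bis-carbamate peak area. The regression slope of ln(area0/areat) vs time gave pseudo-first-order kobs. Duplicates averaged.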

The nature of series [31]: In vivo activity against murine M5076 tumor system at the dose of 100 mg/kg, activity expressed as %T/C; 10/10. Format: functional, Mus musculus. In outline: as §5
Series [32] can be described thus: In vivo activity against murine M5076 tumor system at the dose of 21.6 mg/kg, activity expressed as %T/C. Type of series: functional, Mus musculus. In outline: as §5
The nature of series [33]: In vivo activity against murine M5076 tumor system at the dose of 21.6 mg/kg, activity expressed as body weight difference; T-C. Format: functional, Mus musculus. The method, boiled down: as §5

Values joined by “and” are separate entries in the source; they are usually repeats but may differ in a detail not shown here. Identical values can stand only once.

As usually defined, the half-life is the time in which the quantity being followed falls by half. The low end stands for rapid decline, the high end for slow decline. What is called T/C is the result in the treated group divided by that in the control group, in per cent. For the molecule `CC(C)NC(=O)OCc1c(COC(=O)NC(C)C)c(-c2cc[n+](C)c(F)c2)n2c1CCC2.[I-]`, the half-life in [1] stood at 99.1 min; in series [6] it was 34.6 min; in [7] it was 13.3 min; in series [11], 20.5 min; in series [15], 158 min. The TDS in series [2] was determined as 6; in [4], 1; in [9] it was 6; in series [13], 6. The BWD in series [3] is -7.6 g. In addition, the K obs in series [5] came out at 0.02 min⁻¹. Also, the KE in series [8] came out at 0.75; in [16] it was 1.32. The T/C in [10] is on record as 157%; in series [12], 149%; in series [17] it was 141%. In [14], the T1/2 is recorded as 96.2 min.
Turning to `CC(C)NC(=O)OCc1c(COC(=O)NC(C)C)c(-c2ccn(C)c(=O)c2)n2c1CCC2`, the half-life was determined as 22.8 min in series [18]; 53.5 min in series [6]; 54.1 min in series [7]; 53.5 min in [11]; 51.4 min in [15]. Moreover, the TDS in [2] amounted to 6; in [9], 6; in [13], 6; in [31], 10. Besides, the BWD in series [19] was -3.8 g; in [23], 0.9 g; in series [25] it was -1.8 g; in [27] it was -0.1 g; in series [33], 1.7 g. In addition, the T/C in series [20] was 117%; in [21], 122%; in series [10], 132%; in [12], 116%; in [32] it was 107%; in [17] it was 130%. Besides, the KE was -1.39 in [8], -0.5 in series [22], -1.93 in series [24] and -0.38 in [16]. Also, the K obs in series [26] was 0.0214 min⁻¹; in [28], 0.0133 min⁻¹; in series [29] it was 0.013 min⁻¹ and 0.0124 min⁻¹ and 0.008 min⁻¹; in [30] it was 0.0133 min⁻¹.
